# proCasp7 act: counter-screen: procaspase-7 (human) activation; hit rate 0.093% among 330,000; P55210; AID 463210; activation, % at 8.5 µM; recombinant procaspase-7, Ac-DEVD-pNA absorbance 405 nm; D23A/D198A/D206A triple mutant, cannot self-cleave; scale: DMSO 0, 5 µM enzyme 100;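 active = percent activation above the screen-wide mean plus 3 SD, cut at about 25% in these data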
# Target sequence (P55210 whole entry D23A/D198A/D206A): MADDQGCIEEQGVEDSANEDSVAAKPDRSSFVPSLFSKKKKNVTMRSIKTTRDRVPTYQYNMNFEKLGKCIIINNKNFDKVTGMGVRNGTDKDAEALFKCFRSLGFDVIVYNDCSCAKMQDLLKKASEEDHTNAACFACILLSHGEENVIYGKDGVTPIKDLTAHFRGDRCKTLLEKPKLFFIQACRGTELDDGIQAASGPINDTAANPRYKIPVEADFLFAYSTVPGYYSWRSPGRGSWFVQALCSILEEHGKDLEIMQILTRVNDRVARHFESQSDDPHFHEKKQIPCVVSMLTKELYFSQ
#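 Test system: Procaspase-7 triple mutant (PC-7 D3A). Also added: Ac-DEVD-pNA substrate, 400 µM as added. Schedule: 1 h enzyme–compound preincubation and 2 h substrate reaction, both 25 °C. Signal: p-Nitroaniline absorbance at 405 nm, read at 0 and 120 min. Control set: low DMSO alone, high DMSO plus 5 µM PC-7.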
# CHT inh: inhibitors of human choline transporter CHT | Q9GZV3 | CHT-expressing cells, membrane potential dye, choline response; hits give low values | B-score at 10 µM | hit rate 0.86% among 310,000;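 active = B-score over 3 SD under the library average, and starting fluorescence ratio not unusually high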;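 note: choline stimulus applied at its EC90 after an EC20 pre-addition; B-score computed on integrated fluorescence ratio after choline addition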
# procasp3 activ: activates human procaspase-3. P42574. recombinant procaspase-3 D3A, Ac-DEVD-pNA absorbance 405 nm. activation, % at 8.5 µM. hit rate 0.11% among 330,000. AID 463141;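 active = activation above the mean of all tested compounds plus 3 SD, cut at about 21% in these data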;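 note: 0% = DMSO alone and 100% = DMSO wells spiked with extra 5 µM PC-3 D3A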
# Target sequence (P42574 whole entry D9A/D28A/D175A): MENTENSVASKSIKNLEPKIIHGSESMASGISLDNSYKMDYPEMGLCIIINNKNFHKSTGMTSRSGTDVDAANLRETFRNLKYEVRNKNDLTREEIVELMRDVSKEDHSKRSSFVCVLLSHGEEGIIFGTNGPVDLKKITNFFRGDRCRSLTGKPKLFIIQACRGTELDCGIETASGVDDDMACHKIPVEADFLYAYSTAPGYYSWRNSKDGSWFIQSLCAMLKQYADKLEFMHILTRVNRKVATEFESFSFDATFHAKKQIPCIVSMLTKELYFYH
#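 Test system: Procaspase-3 D3A mutant, all three cleavage aspartates alanine | Dosing: Single dose, 8.5 µM nominal compound, 0.8% DMSO | Schedule: 1 h preincubation, 2 h reaction | Technique: 405 nm absorbance of p-nitroaniline, reads at 0 and 120 min | Repeats: One well per compound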
# CHT allo act: allosterically activates the human high affinity choline transporter; Q9GZV3; CHT-expressing cells, membrane potential dye, choline EC20; hits give high values; LV-AA mutant CHT in HEK293 cells; B-score at 10 µM; hit rate 0.49% among 310,000; AID 488977;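 active = initial fluorescence not abnormally high and integrated response B-score, plate-corrected, over 3 SD above library mean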
# CHT inh conf: human CHT inhibition, confirmatory screen | shares compounds with CHT inh | CHT-expressing cells, choline membrane potential dye; LV-to-AA substituted CHT, HEK293 cells | CHT activity remaining % of control (hits give low values), % at 10 µM | hit rate 70% among 2,400 | AID 493221;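 active = choline transporter activity left, mean of duplicates at 10 µM, below buffer-only control mean minus 3 SD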;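 note: depolarization triggered by choline at its EC90 following an EC20 pre-addition; 0% = hemicholinium-3 full block and 100% = buffer-only control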
# HEK293 MPD ctr: activity in parental HEK293 cells lacking CHT; hit rate 4% among 2,400; shares compounds with CHT inh; AID 493222; membrane potential ratio readout (active if shifted either direction beyond buffer ±3SD; no single direction) at 10 µM; membrane potential dye, choline response; active = decrease or increase beyond buffer ±3SD;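 note: parental cells lack the transporter so any hit is non-specific; ratio is peak minus trough fluorescence over baseline after EC90 choline challenge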
# * marks the source's active call; other numbers are inactive results; i = inactive; / = no result given. An excerpt weighted towards active compounds, which were near 1.3% of everything screened.
SMILES,proCasp7 act,CHT inh,procasp3 activ,CHT allo act,CHT inh conf,HEK293 MPD ctr
C=CCOc1ccc(CNCC2CCCO2)cc1 (stereo unspecified),0,i,1,i,/,/
CCCCn1c(=O)n(Cc2cccc(F)c2)c(=O)c2c1ncn2Cc1ccco1,-3,-12*,-1,i,53%*,i
CC(C)NC(=O)CN1C(=O)c2cccc3cccc1c23,-6,i,-3,i,/,/
CC1(C)CC(=O)c2cnc(N3CCc4ccccc43)nc2C1,-7,i,-8,i,/,/
Cc1c(NCc2cc(Cl)cc(Cl)c2O)c(=O)n(-c2ccccc2)n1C,7,-5*,3,i,i,i
Cc1ccc2nc(-c3cccnc3)c(NC3CCCCC3)n2c1,-5,i,-6,i,/,/
CC(C)CCNC(=S)Nc1ccc(Br)cc1,12,i,12,i,/,/
CCc1nn(CC(=O)N2CC(C)CC(C)C2)c(=O)c2cccn12 (stereo unspecified),6,i,2,i,/,/
CCOC(=O)c1cnc2ccc(C(=O)OC)cc2c1Nc1ccc2c(c1)OCCO2,5,i,4,i,/,/
Cc1ccc(-c2cccc(CN3CCN(C(C)C)C(CCO)C3)c2)o1 (stereo unspecified),-3,-5.3*,-1,i,37%*,i
CCC(Oc1ccc(C)cc1)C(=O)Nc1ccc(S(=O)(=O)Nc2nccs2)cc1 (stereo unspecified),4,-6.5*,7,i,40%*,i
O=C(O)c1cc([N+](=O)[O-])cc([N+](=O)[O-])c1N1CCN(c2cccc(C(F)(F)F)c2)CC1,/,-5.3*,/,i,i,i
O=C(O)CSc1cc(C(=O)c2cc(F)ccc2O)cn2c(=O)c3c(-c4ccccc4)csc3nc12,-9,-7*,-4,i,26%*,i
CCC(C)NS(=O)(=O)c1ccc(NC(=O)c2ccc([N+](=O)[O-])cc2Cl)cc1 (stereo unspecified),-2,-8.9*,8,i,i,i
CCC(Sc1nc2ccncc2[nH]1)C(=O)Nc1cc(Cl)ccc1C (stereo unspecified),1,-5.9*,0,i,i,i
Cc1ccc(C(=O)Nc2ccc(S(=O)(=O)NC3=NCCCCC3)cc2)c(C)c1,5,-5.9*,4,i,19%*,i
COc1cccc(NC(=O)CN(C)C(=O)CCCc2c[nH]c3ccccc23)c1,-1,/,2,/,/,/
CC1=NC(C)(C)Cc2ccccc21,4,-10*,1,i,20%*,i
C[C@@H]1CN([C@@H](C)CO)C(=O)c2cccc(NC(=O)c3nc4ccccc4s3)c2O[C@@H]1CN(C)CC1CC1,21,/,7,/,/,/
CSc1nc(SCC(=O)NCc2ccco2)c2c3c(sc2n1)CN(C)CC3,-12,i,-7,i,/,/
COc1cc(C)c(Br)cc1S(=O)(=O)N1CCCC1,5,-5.1*,-2,i,i,i
NC(=O)c1sc(-c2ccsc2)cc1NS(=O)(=O)c1ccc(C(F)(F)F)cc1,-21,-6.9*,-8,i,i,i
Cn1c(SCC(=O)N2CCc3ccccc3C2)nnc1-c1ccncc1,-9,i,7,i,/,/
Cc1cc(C)cc(N2CCN(C(=O)N3CCOCC3)CC2)c1,2,i,-2,i,/,/
Cc1nc(NC(=O)CSc2nnc(Cn3nnc4ccccc43)n2C)sc1C,3,i,7,i,/,/
SMILES,proCasp7 act,CHT inh,procasp3 activ,CHT allo act,CHT inh conf,HEK293 MPD ctr
N#Cc1c(NCCN)nc(-c2ccccc2)c2c1CCCC2,6,-6.3*,3,i,40%*,i
COc1ccc2nc(C)cc(SCC(=O)O)c2c1,13,i,3,i,/,/
COc1cc(/C=C2\S/C(=N/S(=O)(=O)c3ccccc3)NC2=O)c([N+](=O)[O-])cc1OC,-1,-8.2*,0,i,53%*,i
CCCCn1c(SCc2nnc(-c3ccccc3)o2)nc2c1c(=O)n(C)c(=O)n2C,0,-5.6*,5,i,34%*,i
O=C1C=C(c2ccc(CO)cc2)C[C@@H](c2ccc3c(c2)OCO3)C1,1,/,-3,/,/,/
Nc1ccn(CC(=O)NCCc2ccccn2)c(=O)n1,1,/,-3,/,/,/
C=CCN1C(=O)/C(=C/C=C2/N(CC)c3ccc(S(=O)(=O)N(C)C)cc3N2CC)SC1=S,-26,i,-24,i,/,/
CCC1CCCCN1C(=O)c1ccc(OC)c(OC2CCN(C(C)C)CC2)c1 (stereo unspecified),0,i,-4,i,/,/
Cc1nc2cc(C(=O)N3c4ccccc4CC3C)ccc2s1 (stereo unspecified),0,-5.3*,5,i,56%*,i
COc1cccc(N2C(=O)N(c3ccccc3)C3CS(=O)(=O)CC32)c1 (stereo unspecified),0,-4.9*,2,i,70%*,i
COc1ccccc1N1N=C(C(=O)c2ccccc2)C2C(=O)N(c3ccc(Br)cc3)C(=O)C21 (stereo unspecified),9,i,5,i,/,/
O=S(=O)(NCc1csc(-c2cccs2)n1)c1cccc(C(F)(F)F)c1,1,-5.5*,-2,i,54%*,i
CCOc1cc(/C=N/NC(=O)CN2CCCCC2)ccc1OCc1cccc(Cl)c1,2,-6.6*,4,i,49%*,i
Cc1ccc(S(=O)(=O)NCC2CCC(C(=O)NCc3cccnc3)CC2)cc1 (stereo unspecified),15,i,-2,i,/,/
CC1=C(C(=O)OCC(Cl)(Cl)Cl)N2C(=O)C(NC(=O)Cc3ccccc3)C2SC1 (stereo unspecified),-13,-12*,2,i,i,i
CS(=O)(=O)N1CCc2cc(S(=O)(=O)N3CCCCC3)ccc21,0,-7.5*,-6,i,i,i
CCCCNC(=O)Nc1c(C(=O)OC)[nH]c2ccc(C)cc12,3,-6.9*,-130,i,i,i
Cc1cc(C)c2nc(N3CCCN(C(=O)c4cnccn4)CC3)c(C#N)cc2c1,-5,-5.2*,-6,i,38%*,i
CCOC(=O)c1nc(NNC(=O)c2ccc([N+](=O)[O-])cc2)sc1C,-2,-9.9*,-6,i,54%*,i

# Bioassay records from PubChem.
